Source: paper PMC3529916 (Bioorganic & medicinal chemistry, 2012)
Entries after “also recorded” stand apart in the source; their conditions may differ.

How the values were obtained:
anxiety [1] = test: Light/dark cycle test; type: in vivo, mouse
locomotor activity = test: Locomotor activity test; type: in vivo, mouse
[2] = cited from earlier work
anxiety [3] = details: cited from earlier work; for Anti-conflict effect / Effect on non-suppressed responding / response rates: dose range 0.1 to 10 mg/kg
[4] = ref Bristol-Myers Squibb, unpublished results of Phase I trials; cited from earlier work
[5] = ref Mithridion, unpublished results; cited from earlier work
[6] = via hepatic enzymes; ref unpublished results; cited from earlier work
[7] = Metabolic stability using pooled human liver microsomes; type: in vitro ADME; details: 1 and 10 μM, up to 60 min
[8] = system: neuropathic and inflammatory pain; details: cited from earlier work
α1β3γ2 GABAA receptors = α1β3γ2 GABAA receptors (Rattus norvegicus, UniProt P18508+P62813); test: Two-electrode voltage clamp, stimulation of GABA EC3 currents in Xenopus oocytes; type: cell-based
Procedure, shortened: (§1)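 Xenopus oocytes were injected with rat β3 and γ2 cDNAs plus α1, α2, α3 or α5. Follicle layers were removed 36 h later. Two-electrode voltage clamp was done at −60 mV and room temperature in XR buffer (pH 7.4, 5 mM HEPES). Test compound (0.1% DMSO final) was preapplied for 30 s, then coapplied with EC3 GABA until peak, with washes of up to 15 min. Curves were fitted to a four-parameter logistic.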

α2β3γ2 GABAA receptors = α2β3γ2 GABAA receptors (Rattus norvegicus, UniProt P18508+P23576); test: as above; type: cell-based; details: 100 nM
Procedure, shortened: as §1

α5β3γ2 GABAA receptors = α5β3γ2 GABAA receptors (Rattus norvegicus, UniProt P18508+P19969); test: as above; type: cell-based
Procedure, shortened: as §1

α3β3γ2 GABAA receptors = α3β3γ2 GABAA receptors (Rattus norvegicus, UniProt P18508+P20236); test: as above; type: cell-based; details: dose-response curves
Procedure, shortened: as §1

[9] = positive control, 3 mg/kg, i.p.

α1β3γ2 GABAA receptors, sequence (P62813 28-455): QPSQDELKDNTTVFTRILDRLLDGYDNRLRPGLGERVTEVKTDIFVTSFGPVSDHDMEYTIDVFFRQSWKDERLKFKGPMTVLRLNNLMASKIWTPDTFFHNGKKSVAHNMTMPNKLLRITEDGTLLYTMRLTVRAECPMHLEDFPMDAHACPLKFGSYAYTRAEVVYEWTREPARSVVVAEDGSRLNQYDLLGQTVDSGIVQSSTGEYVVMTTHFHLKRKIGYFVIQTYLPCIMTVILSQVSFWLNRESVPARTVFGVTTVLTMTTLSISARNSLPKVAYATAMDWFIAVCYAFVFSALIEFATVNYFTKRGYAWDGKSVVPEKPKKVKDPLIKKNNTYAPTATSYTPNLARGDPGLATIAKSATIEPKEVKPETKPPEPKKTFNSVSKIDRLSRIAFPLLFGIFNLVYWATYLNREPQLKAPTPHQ
α1β3γ2 GABAA receptors, sequence (P63079 26-473 partner): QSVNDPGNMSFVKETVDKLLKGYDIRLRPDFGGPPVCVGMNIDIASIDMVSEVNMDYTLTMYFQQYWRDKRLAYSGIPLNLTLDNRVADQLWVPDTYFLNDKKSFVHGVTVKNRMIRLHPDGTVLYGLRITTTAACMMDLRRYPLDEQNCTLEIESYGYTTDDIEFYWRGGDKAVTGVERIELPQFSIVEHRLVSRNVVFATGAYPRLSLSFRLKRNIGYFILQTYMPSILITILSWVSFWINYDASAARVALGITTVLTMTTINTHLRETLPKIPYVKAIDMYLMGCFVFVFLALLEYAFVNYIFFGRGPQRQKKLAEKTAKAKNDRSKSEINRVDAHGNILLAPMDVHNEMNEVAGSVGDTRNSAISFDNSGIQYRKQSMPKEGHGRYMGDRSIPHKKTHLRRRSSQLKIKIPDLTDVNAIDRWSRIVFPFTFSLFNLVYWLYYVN
α1β3γ2 GABAA receptors, sequence (P18508 39-466): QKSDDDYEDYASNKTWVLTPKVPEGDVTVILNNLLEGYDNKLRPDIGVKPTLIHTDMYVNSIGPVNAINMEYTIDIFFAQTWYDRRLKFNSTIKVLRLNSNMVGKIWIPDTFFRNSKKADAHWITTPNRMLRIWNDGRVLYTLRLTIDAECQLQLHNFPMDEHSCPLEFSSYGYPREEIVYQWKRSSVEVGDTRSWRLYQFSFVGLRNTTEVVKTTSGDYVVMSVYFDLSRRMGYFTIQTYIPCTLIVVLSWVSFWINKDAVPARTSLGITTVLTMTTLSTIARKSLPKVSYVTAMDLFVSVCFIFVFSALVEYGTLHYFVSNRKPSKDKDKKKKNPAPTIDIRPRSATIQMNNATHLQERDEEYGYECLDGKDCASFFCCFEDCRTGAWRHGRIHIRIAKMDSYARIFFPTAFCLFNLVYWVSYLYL
α5β3γ2 GABAA receptors, sequence (P19969 32-464 limits assumed): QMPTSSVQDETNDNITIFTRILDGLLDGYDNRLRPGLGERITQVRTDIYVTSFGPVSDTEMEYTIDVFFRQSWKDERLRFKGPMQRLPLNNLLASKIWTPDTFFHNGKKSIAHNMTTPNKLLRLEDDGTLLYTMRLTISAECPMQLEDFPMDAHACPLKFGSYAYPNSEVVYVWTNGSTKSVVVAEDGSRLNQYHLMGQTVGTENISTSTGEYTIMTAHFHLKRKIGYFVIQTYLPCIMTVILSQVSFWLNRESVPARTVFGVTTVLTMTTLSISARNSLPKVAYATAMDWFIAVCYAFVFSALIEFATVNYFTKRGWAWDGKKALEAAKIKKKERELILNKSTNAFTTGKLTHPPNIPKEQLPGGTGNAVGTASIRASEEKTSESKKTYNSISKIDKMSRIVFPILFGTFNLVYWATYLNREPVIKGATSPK
α5β3γ2 GABAA receptors, sequence (P63079 26-473 partner): as the sequence (P63079 26-473 partner) above
α5β3γ2 GABAA receptors, sequence (P18508 39-466): as the sequence (P18508 39-466) above
α3β3γ2 GABAA receptors, sequence (P20236 29-493): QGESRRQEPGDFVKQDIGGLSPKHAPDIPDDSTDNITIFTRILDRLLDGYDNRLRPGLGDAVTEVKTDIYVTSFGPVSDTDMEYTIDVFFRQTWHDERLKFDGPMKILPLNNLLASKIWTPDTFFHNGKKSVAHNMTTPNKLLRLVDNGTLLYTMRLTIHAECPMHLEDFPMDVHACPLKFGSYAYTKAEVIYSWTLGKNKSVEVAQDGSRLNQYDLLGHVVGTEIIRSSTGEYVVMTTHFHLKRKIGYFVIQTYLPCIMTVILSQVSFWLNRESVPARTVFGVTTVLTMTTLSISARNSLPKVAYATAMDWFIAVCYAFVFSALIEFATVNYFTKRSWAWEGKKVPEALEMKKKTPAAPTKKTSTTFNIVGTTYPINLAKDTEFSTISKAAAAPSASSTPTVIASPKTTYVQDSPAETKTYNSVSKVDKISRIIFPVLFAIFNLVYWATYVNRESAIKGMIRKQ
α3β3γ2 GABAA receptors, sequence (P63079 26-473 partner): as the sequence (P63079 26-473 partner) above
α3β3γ2 GABAA receptors, sequence (P18508 39-466): as the sequence (P18508 39-466) above
α2β3γ2 GABAA receptors, sequence (P23576 29-451): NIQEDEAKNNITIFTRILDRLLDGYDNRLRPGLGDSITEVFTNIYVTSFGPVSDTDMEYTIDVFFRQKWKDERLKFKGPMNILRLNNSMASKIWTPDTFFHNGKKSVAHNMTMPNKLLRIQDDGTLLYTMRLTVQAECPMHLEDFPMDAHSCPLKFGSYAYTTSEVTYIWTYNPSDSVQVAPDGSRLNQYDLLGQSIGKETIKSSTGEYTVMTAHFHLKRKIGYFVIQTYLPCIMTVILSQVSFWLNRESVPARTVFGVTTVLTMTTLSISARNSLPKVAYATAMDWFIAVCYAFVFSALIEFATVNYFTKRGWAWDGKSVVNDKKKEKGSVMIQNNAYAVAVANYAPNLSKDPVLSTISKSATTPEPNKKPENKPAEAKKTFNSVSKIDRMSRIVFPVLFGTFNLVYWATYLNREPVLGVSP
α2β3γ2 GABAA receptors, sequence (P63079 26-473 partner): as the sequence (P63079 26-473 partner) above
α2β3γ2 GABAA receptors, sequence (P18508 39-466): as the sequence (P18508 39-466) above

In the case of CN1C(=O)CN=C(c2ccccc2)c2cc(Cl)ccc21 [Diazepam, reference compound], the “Anxiolytic activity (time spent in the lighted area vs vehicle)” value (anxiety [1]; [9]) is reported as “significantly anxiolytic” and the “Locomotor activity vs vehicle” value (locomotor activity; [9]) is reported as “significantly reduced locomotor activity”.
For C#Cc1ccc2c(c1)C(c1ccccc1)=NCc1c(C(=O)OCC)ncn1-2 [compound 1], the “Preclinical safety and efficacy, in words” value [2] is listed as “safe and effective”, the “Side effects, in words” value (anxiety [3]) is listed as “lacked sedative, ataxic, muscle relaxant and amnestic side effects” and the Anti-conflict effect (anxiety [3]) is listed as “anti-conflict effect”. For the same compound, the “Effect on non-suppressed responding / response rates” value (anxiety [3]) was “without producing diazepam-like alterations”, the Safety in humans [4] was “safe in humans” and the “Stability in human tissues, in words” value [5] was “stable in human blood, plasma, brain and kidney”. For the same compound, the “Metabolic transformation in human liver, in words” value [6] was “largely transformed into the inactive metabolite XHe-II-053-acid (4)”.
In the case of C#Cc1ccc2c(c1)C(c1ccccn1)=NCc1c(C(=O)OCC)ncn1-2 [compound 2], the “Metabolic stability on human liver microsomes, in words” value (“Metabolic stability” below) [7] is listed as “minimal metabolism”, the “Side effects, in words” value (anxiety [3]) is listed as “lacked sedative, ataxic, muscle relaxant and amnestic side effects” and the Anti-conflict effect (anxiety [3]) is listed as “anti-conflict effect”. The “Effect on non-suppressed responding / response rates” value (anxiety [3]) was “without producing diazepam-like alterations”, the “Tolerance development (analgesic activity, chronic versus acute treatment)” value ([8]; 9-day chronic treatment period) was “no loss of analgesic activity” and the “Sedation and motor impairment” value ([8]; at doses producing maximal antihyperalgesia) was “devoid of sedation and motor impairment”.
In the case of C#Cc1ccc2c(c1)C(c1ccccc1F)=NCc1c(C(=O)OCC)ncn1-2 [compound 3], the “Metabolic stability” value [7] is listed as “underwent biotransformation almost quantitatively; also recorded: not very stable”, the Anti-conflict effect (anxiety [3]) is listed as “robust anti-conflict effect” and the “Effect on non-suppressed responding / response rates” value (anxiety [3]) is listed as “some reduction in response rates at the highest dose tested”.
For C#Cc1ccc2c(c1)C(c1ccccc1)=NCc1c(C(=O)O)ncn1-2 [compound 4], the “Metabolic stability” value [7] was “did not exhibit any metabolism”.
With C#Cc1ccc2c(c1)C(c1ccccn1)=NCc1c(C(=O)O)ncn1-2 [compound 5] the “Metabolic stability” value [7] was “did not exhibit any metabolism”.
In the case of C#Cc1ccc2c(c1)C(c1ccccc1)=NCc1c(C(=O)NC)ncn1-2 [compound 6, 8-Ethynyl-N-methyl-6-phenyl-4H-benzo-[f]-imidazo-[1,5-a]-[1,4]-diazepine-3-carboxamide], the “Metabolic stability” value [7] is reported as “decreased rate of metabolism; also recorded: much more stable on human liver microsomes than 1”, the “Efficacy, in words” value (α1β3γ2 GABAA receptors; 100 nM) is reported as “very weak agonistic effects” and the “Efficacy, in words” value (α1β3γ2 GABAA receptors; higher concentration) is reported as “antagonist”. The “Efficacy, in words” value (α2β3γ2 GABAA receptors) was “very weak agonistic effects”, the “Efficacy, in words” value (α5β3γ2 GABAA receptors; 100 nM) was “very weak agonistic effects” and the “Efficacy, in words” value (α5β3γ2 GABAA receptors; higher concentration) was “antagonist”.
In the case of C#Cc1ccc2c(c1)C(c1ccccn1)=NCc1c(C(=O)NC)ncn1-2 [compound 7, 8-Ethynyl-N-methyl-6-(pyridine-2-yl)-4H-benzo-[f]-imidazo-[1,5-a]-[1,4]-diazepine-3-carboxamide], the “Metabolic stability” value [7] is reported as “much more stable on human liver microsomes than 1” and the “Relative potency, in words” value (α3β3γ2 GABAA receptors) is reported as “relatively less potent than 8”.
With C#Cc1ccc2c(c1)C(c1ccccc1F)=NCc1c(C(=O)NC)ncn1-2 [compound 8, 8-Ethynyl-N-methyl-6-(2-fluorophenyl)-4H-benzo-[f]-imidazo-[1,5-a]-[1,4]-diazepine-3-carboxamide] the “Metabolic stability” value [7] was “significantly more stable than the corresponding ethyl ester analog 3”.
With C#Cc1ccc2c(c1)C(c1ccccc1)=NCc1c(-c3nc(C(C)C)no3)ncn1-2 [compound 11] the “Metabolic stability” value [7] was “significantly more stable than 1 and 2 respectively; also recorded: much more stable on human liver microsomes than 1”, the “Anxiolytic activity (time spent in the lighted area vs vehicle)” value (anxiety [1]; 10 and 100 mg/kg) was “significant anxiolytic activity” and the “Locomotor activity vs vehicle” value (locomotor activity; 10 and 100 mg/kg) was “significantly increased locomotor activity”. For the same compound, the “Sedation / ataxia, in words” value (locomotor activity; 10 and 100 mg/kg) was “devoid of sedative properties; also recorded: no effects from either ataxia or sedation; also recorded: no sedative properties”.
With C#Cc1ccc2c(c1)C(c1ccccn1)=NCc1c(-c3nc(C(C)C)no3)ncn1-2 [compound 12, 5-(8-Ethynyl-6-(pyridin-2-yl)-4H-benzo-[f]-imidazo-[1,5-a]-[1,4]-diazepine-3-yl)-3-isopropyl-1,2,4-oxadiazole] the “Metabolic stability” value [7] was “significantly more stable than 1 and 2 respectively” and the “Relative potency, in words” value (α3β3γ2 GABAA receptors) was “far less potent than 6 and 11”.
